Test results taken from ChEMBL document CHEMBL3769382, “Structure-Based Discovery of Novel and Selective 5-Hydroxytryptamine 2B Receptor Antagonists for the Treatment of Irritable Bowel Syndrome” (J Med Chem, 2016).

What was measured:
[1] = biological target: T1, 5-hydroxytryptamine receptor 2B (Homo sapiens, UniProt P41595); test: Antagonist activity at 5-HT2B receptor (unknown origin) expressed in CHO-K1 cells assessed as calcium flux at 1 uM after 60 mins by FLIPR assay; assay type: functional, cell-based
Summary of the method: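 CHO-K1 cells stably expressing 5-HT2B receptor, antagonist mode, calcium flux read-out. Compounds screened at 10 μM and 1 μM; dose-response curves run for compounds active in the screen to give IC50.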

[2] = biological target: 5-hydroxytryptamine receptor 1D (Homo sapiens, UniProt P28221); test: Displacement of [3H][…] from 5-HT1D receptor (unknown origin) after 1.5 hrs by microbeta scintillation counting method
[3] = biological target: T2, 5-hydroxytryptamine receptor 3A (Homo sapiens, UniProt P46098); test: Displacement of [3H]LY278584 from 5-HT3 receptor (unknown origin) after 1.5 hrs by microbeta scintillation counting method
T2 sequence (P46098 whole entry): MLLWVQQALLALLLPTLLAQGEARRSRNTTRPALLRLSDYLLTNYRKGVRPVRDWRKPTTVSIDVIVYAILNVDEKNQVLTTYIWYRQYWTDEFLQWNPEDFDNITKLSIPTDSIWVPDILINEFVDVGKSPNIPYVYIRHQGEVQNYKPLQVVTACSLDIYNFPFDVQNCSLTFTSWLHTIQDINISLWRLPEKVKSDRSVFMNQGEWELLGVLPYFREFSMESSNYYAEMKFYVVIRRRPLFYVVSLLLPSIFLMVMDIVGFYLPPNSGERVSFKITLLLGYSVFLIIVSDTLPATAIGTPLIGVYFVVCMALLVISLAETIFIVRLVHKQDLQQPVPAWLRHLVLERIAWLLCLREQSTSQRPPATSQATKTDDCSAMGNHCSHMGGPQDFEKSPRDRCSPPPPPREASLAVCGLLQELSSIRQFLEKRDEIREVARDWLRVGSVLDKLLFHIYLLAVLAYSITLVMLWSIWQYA

[4] = biological target: 5-hydroxytryptamine receptor 5A (Homo sapiens, UniProt P47898); test: Displacement of [3H]LSD from 5-HT5A receptor (unknown origin) after 1.5 hrs by microbeta scintillation counting method
[5] = biological target: 5-hydroxytryptamine receptor 2A (Homo sapiens, UniProt P28223); test: Displacement of [3H]Ketanserin from 5-HT2A receptor (unknown origin) after 1.5 hrs by microbeta scintillation counting method
[6] = biological target: T1, 5-hydroxytryptamine receptor 2B; test: Displacement of [3H]LSD from 5-HT2B receptor (unknown origin) after 1.5 hrs by microbeta scintillation counting method
[7] = biological target: 5-hydroxytryptamine receptor 1E (Homo sapiens, UniProt P28566); test: Displacement of [3H]-5-HT from 5-HT1E receptor (unknown origin) after 1.5 hrs by microbeta scintillation counting method
[8] = biological target: T3, 5-hydroxytryptamine receptor 1A (Homo sapiens, UniProt P08908); test: Displacement of [3H]8-OH-DPAT from 5-HT1A receptor (unknown origin) after 1.5 hrs by microbeta scintillation counting method
T3 sequence (P08908 whole entry): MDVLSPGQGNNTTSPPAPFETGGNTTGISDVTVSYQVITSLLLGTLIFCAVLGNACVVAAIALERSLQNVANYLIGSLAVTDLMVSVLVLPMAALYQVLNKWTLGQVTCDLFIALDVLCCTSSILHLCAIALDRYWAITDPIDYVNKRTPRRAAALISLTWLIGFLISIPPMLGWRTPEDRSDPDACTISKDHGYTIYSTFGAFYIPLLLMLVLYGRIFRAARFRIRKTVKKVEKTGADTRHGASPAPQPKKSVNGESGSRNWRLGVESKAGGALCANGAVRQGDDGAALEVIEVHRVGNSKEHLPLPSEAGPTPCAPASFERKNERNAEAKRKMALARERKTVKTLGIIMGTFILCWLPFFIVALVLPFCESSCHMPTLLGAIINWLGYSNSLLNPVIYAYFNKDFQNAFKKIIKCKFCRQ

[9] = biological target: 5-hydroxytryptamine receptor 6 (Homo sapiens, UniProt P50406); test: Displacement of [3H]LSD from 5-HT6 receptor (unknown origin) after 1.5 hrs by microbeta scintillation counting method
[10] = biological target: T4, 5-hydroxytryptamine receptor 2C (Homo sapiens, UniProt P28335); test: Displacement of [3H]LSD from 5-HT2C receptor (unknown origin) after 1.5 hrs by microbeta scintillation counting method
T4 sequence (P28335 whole entry): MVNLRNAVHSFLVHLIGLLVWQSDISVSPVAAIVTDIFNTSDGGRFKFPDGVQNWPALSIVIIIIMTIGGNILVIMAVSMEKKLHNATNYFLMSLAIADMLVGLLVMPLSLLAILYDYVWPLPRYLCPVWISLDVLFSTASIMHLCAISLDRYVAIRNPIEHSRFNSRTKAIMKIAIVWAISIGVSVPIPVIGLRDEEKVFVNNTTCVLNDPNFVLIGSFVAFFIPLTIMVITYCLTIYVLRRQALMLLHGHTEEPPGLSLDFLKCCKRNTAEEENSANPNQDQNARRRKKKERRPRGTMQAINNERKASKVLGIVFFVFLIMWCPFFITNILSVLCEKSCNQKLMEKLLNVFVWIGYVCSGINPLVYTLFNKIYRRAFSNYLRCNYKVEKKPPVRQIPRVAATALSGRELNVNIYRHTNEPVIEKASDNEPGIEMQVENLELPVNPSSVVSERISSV

[11] = biological target: 5-hydroxytryptamine receptor 1B (Homo sapiens, UniProt P28222); test: Displacement of [3H][…] from 5-HT1B receptor (unknown origin) after 1.5 hrs by microbeta scintillation counting method
[12] = biological target: 5-hydroxytryptamine receptor 7 (Homo sapiens, UniProt P34969); test: Displacement of [3H]LSD from 5-HT7A receptor (unknown origin) after 1.5 hrs by microbeta scintillation counting method
Rattus norvegicus [13] = test: Inhibition of visceral hypersensitivity in Sprague-Dawley rat model of IBS assessed as […] by measuring lifting of pelvic structure and arching of body at 30 mg/kg, po by colorectal distention test; assay type: functional
Summary of the method: (§1)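 Rat IBS model induced by TNBS injection, then chronic unpredictable mild stress; colon histology checked by HE staining. Compound given orally at 30 mg/kg. Visceral sensitivity scored by abdominal withdrawal reflex, with pain thresholds in mmHg at scores 3 and 4. Compared with control rats; % inhibition derived from thresholds.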

[14] = biological target: Voltage-gated inwardly rectifying potassium channel KCNH2 (Homo sapiens, UniProt Q12809); test: Inhibition of human ERG channel by patch clamp assay
Rattus norvegicus [15] = test: Acute toxicity in Sprague-Dawley rat at 500 mg/kg, po; assay type: organism-based; conditions: in vivo
Rattus norvegicus [16] = test: Inhibition of visceral hypersensitivity in Sprague-Dawley rat model of IBS assessed as […] by measuring abdominal contraction at 30 mg/kg, po by colorectal distention test; assay type: functional; conditions: Abdomen; summary of the method: as §1

Chain of 5-hydroxytryptamine receptor 2A (P28223 whole entry): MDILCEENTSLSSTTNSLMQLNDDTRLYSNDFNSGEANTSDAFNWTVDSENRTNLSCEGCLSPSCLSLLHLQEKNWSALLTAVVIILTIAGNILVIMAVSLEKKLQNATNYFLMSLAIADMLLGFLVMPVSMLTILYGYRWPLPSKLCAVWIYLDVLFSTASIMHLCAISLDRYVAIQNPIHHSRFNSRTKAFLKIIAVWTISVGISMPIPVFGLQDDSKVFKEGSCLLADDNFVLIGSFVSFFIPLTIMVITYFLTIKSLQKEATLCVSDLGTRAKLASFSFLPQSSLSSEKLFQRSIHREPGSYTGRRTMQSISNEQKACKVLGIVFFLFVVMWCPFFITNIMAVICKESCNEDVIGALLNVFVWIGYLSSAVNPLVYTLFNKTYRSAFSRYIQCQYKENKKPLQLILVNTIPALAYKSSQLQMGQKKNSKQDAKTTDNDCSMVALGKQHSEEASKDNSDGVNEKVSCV
Chain of 5-hydroxytryptamine receptor 7 (P34969 whole entry): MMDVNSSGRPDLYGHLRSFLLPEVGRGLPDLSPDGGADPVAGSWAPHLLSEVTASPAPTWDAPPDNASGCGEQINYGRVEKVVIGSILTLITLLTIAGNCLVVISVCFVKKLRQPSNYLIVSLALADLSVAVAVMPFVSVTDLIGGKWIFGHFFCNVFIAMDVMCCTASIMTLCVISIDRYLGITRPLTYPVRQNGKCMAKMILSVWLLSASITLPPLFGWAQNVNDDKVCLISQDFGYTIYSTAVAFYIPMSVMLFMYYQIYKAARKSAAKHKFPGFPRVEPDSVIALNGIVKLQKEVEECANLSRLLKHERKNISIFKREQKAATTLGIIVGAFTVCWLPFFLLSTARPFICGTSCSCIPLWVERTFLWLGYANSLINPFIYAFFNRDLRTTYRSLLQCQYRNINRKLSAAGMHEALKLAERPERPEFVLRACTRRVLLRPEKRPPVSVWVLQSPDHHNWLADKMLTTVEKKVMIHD
Chain of 5-hydroxytryptamine receptor 1B (P28222 whole entry): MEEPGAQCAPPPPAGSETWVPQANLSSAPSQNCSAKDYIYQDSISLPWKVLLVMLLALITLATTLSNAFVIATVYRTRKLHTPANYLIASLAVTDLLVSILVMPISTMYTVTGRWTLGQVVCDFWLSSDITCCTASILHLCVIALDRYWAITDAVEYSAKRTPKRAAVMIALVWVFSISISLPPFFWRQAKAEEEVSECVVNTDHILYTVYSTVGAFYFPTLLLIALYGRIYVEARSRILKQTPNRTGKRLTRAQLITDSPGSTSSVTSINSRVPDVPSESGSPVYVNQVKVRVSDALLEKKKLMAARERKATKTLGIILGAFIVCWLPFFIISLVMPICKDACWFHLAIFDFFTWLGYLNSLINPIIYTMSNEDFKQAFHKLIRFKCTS
T1 sequence (P41595 whole entry): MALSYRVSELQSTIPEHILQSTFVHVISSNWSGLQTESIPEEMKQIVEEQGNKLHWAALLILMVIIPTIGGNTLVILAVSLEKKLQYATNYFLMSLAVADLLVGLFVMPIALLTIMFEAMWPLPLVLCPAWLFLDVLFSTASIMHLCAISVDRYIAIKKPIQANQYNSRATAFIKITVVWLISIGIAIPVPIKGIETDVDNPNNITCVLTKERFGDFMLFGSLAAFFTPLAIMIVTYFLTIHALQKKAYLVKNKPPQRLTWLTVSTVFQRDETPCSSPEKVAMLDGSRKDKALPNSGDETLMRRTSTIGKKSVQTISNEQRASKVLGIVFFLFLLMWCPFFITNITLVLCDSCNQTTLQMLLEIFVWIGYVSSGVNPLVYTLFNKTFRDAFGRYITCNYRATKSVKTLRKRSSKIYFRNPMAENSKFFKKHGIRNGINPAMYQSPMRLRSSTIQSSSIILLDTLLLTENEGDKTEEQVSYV
Chain of 5-hydroxytryptamine receptor 5A (P47898 whole entry): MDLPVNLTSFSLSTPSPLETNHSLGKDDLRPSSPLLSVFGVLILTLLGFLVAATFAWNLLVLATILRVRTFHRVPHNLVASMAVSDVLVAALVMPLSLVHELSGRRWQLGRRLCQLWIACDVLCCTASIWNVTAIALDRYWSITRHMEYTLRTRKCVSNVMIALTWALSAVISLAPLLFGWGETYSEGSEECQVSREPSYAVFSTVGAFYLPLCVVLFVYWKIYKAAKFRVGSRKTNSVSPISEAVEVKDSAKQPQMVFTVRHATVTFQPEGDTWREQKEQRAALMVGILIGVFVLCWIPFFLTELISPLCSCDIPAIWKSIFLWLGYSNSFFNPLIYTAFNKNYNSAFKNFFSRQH
Chain of 5-hydroxytryptamine receptor 1E (P28566 whole entry): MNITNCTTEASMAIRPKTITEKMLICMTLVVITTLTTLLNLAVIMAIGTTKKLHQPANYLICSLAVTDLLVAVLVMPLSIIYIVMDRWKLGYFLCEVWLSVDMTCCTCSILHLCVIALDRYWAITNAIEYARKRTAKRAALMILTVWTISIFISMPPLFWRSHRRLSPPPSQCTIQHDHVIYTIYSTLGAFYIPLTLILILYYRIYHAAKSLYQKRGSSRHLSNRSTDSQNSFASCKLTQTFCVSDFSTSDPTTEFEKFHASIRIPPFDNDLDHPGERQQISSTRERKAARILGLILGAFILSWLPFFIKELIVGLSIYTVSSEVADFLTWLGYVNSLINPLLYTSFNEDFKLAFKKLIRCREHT
Chain of 5-hydroxytryptamine receptor 6 (P50406 whole entry): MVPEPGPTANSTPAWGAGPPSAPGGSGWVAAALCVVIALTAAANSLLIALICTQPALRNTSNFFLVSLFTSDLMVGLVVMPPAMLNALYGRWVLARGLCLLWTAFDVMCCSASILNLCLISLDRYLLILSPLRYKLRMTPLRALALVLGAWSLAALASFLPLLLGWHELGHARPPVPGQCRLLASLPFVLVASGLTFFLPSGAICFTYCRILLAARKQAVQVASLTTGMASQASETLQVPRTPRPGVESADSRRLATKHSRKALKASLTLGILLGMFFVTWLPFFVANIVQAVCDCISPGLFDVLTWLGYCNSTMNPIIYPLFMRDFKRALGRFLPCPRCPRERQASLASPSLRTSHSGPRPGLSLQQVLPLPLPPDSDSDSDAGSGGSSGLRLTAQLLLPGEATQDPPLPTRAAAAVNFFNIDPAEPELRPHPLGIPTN
Chain of 5-hydroxytryptamine receptor 1D (P28221 whole entry): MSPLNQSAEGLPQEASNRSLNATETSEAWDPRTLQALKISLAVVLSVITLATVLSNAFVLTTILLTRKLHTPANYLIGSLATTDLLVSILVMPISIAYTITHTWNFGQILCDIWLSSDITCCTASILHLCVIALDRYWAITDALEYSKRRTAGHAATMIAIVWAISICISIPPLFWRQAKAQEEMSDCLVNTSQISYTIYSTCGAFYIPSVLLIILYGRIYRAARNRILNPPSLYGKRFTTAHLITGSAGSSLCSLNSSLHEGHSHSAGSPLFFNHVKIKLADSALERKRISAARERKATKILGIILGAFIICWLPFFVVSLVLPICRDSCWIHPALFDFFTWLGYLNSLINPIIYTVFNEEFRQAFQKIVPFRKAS
Chain of Voltage-gated inwardly rectifying potassium channel KCNH2 (Q12809 whole entry): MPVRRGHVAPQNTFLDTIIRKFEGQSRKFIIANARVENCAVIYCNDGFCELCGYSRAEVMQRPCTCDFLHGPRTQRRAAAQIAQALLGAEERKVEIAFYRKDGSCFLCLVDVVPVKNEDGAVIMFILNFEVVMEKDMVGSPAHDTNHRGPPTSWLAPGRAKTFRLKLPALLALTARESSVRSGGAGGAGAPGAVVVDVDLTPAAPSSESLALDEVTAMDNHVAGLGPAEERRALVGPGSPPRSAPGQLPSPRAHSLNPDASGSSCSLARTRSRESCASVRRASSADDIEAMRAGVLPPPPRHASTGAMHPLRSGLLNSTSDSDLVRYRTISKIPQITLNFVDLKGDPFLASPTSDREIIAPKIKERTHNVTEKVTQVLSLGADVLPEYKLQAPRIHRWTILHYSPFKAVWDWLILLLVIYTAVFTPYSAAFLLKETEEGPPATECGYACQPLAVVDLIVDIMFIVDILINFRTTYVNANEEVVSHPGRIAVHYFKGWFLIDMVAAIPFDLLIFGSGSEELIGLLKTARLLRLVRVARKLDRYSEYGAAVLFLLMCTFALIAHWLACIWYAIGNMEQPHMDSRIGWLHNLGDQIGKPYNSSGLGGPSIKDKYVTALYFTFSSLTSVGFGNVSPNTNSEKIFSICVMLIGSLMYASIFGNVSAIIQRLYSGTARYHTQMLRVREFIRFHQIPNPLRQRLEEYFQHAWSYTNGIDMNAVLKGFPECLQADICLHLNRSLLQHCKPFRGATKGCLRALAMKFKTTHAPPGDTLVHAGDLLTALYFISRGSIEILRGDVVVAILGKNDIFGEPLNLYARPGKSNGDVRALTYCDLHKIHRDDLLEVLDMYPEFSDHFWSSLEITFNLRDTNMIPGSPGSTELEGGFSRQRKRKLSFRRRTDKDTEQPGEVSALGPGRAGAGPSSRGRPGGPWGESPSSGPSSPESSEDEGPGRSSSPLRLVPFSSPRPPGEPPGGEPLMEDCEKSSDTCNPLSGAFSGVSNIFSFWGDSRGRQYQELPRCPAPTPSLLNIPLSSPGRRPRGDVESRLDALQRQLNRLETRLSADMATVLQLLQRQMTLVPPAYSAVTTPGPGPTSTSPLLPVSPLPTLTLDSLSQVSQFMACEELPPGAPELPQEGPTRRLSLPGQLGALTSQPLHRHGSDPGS

Work on CCCC(=O)c1cccc(NC2=NC(N)=NC3(CCCCC3)N2)c1 yielded an inhibition [1] of 106%.

Cc1ccc(NC2=NC(N)=NC3(CCCCC3)N2)cc1 was tested, and the inhibition [1] was 50.2%.

In the case of CCOC(=O)c1cccc(NC2=NC(NC)=NC3(CCCCC3)N2)c1, the inhibition [1] is reported as 108%.

CCOC(=O)c1cccc(NC2=NC(N(C)C)=NC3(CCCCC3)N2)c1 was tested, and the Ki [2] was 3830 nM, the Ki [3] was greater than 10000 nM and the inhibition [1] was 91.8%. For the same compound, the Ki [4] was 595 nM, the Ki [5] was 1540 nM and the Ki [6] was 38.5 nM. The Ki [7] was greater than 10000 nM, the Ki [8] was 116 nM and the Ki [9] was 4780 nM. The Ki [10] was 1200 nM, the Ki [11] was 9650 nM and the Ki [12] was 516 nM.

CCOC(=O)c1cccc(NC2=NC(N)=NC3(CCCCC3)N2)c1 showed a Ki [2] of 8590 nM, a Ki [3] greater than 10000 nM and an inhibition [1] of 107%. For the same compound, the Ki [4] was 457 nM, the Ki [5] was 174 nM and the Ki [6] was 7.2 nM. The Ki [7] was greater than 10000 nM, the Ki [8] was 714 nM and the Ki [9] was 3590 nM. The Ki [10] was 851 nM, the Ki [11] was greater than 10000 nM and the Ki [12] was 472 nM.

Cc1ccccc1NC1=NC(N)=NC2(CCCCC2)N1 was tested, and the inhibition [1] was 39.9%.

COc1ccccc1NC1=NC(N)=NC2(CCCCC2)N1 was tested, and the inhibition [1] was 20.7%.

CCCOC(=O)c1cccc(NC2=NC(N)=NC3(CCCCC3)N2)c1 gave an inhibition [1] of 110%.

With NC1=NC2(CCCCC2)NC(Nc2cccc(C(=O)O)c2)=N1 the inhibition [1] was 4.4%.

For NC1=NC2(CCCCC2)NC(Nc2cccc(C(=O)C3CC3)c2)=N1, the inhibition [1] was 4%.

With CC1(C)N=C(N)N=C(Nc2cccc(Br)c2)N1 the Ki [2] was 2650 nM, the Ki [3] was greater than 10000 nM and the inhibition [1] was 75.9%. It also gave a Ki [4] of 389 nM, a Ki [5] of 783 nM and a Ki [6] of 20.5 nM. It also gave a Ki [7] greater than 10000 nM, a Ki [8] of 660 nM and a Ki [9] of 696 nM. The Ki [10] was 265 nM, the Ki [11] was 1530 nM and the Ki [12] was 2080 nM.

Work on CCNC(=O)c1cccc(NC2=NC(N)=NC3(CCCCC3)N2)c1 yielded a Ki [2] greater than 10000 nM, a Ki [3] greater than 10000 nM and an inhibition [1] of 95.5%. It also gave a Ki [4] of 994 nM, a Ki [5] of 1310 nM and a Ki [6] of 27.5 nM. The Ki [7] was greater than 10000 nM, the Ki [8] was 6760 nM and the Ki [9] was 5910 nM. For the same compound, the Ki [10] was 1900 nM, the Ki [11] was greater than 10000 nM and the Ki [12] was 427 nM.

For COc1cccc(NC2=NC(N)=NC3(CCCC3)N2)c1, the inhibition [1] was 63%.

Work on CN(C)c1ccc(NC2=NC(N)=NC3(CCCCC3)N2)cc1 yielded an inhibition [1] of 17.6%.

For COc1cccc(NC2=NC(N)=NC3(CCCCC3)N2)c1, the inhibition [1] was 84.6%.

NC1=NC2(CCCCC2)NC(Nc2ccc(Cl)cc2)=N1 gave an inhibition [1] of 57.1%.

CCN(CC)C(=O)c1cccc(NC2=NC(N)=NC3(CCCCC3)N2)c1 gave an inhibition [1] of 40.7%.

With NC1=NC2(CCCCC2)NC(Nc2cccc(Br)c2)=N1 the Ki [2] was 2900 nM, the Ki [3] was greater than 10000 nM and the inhibition [1] was 97.4%. It also gave a Ki [4] of 227 nM, a Ki [5] of 211 nM and an inhibition in vivo at 30 mg/kg (Rattus norvegicus [13]) of 63%. For the same compound, the Ki [6] was 6.2 nM, the IC50 [14] was greater than 1000 nM and the Ki [7] was greater than 10000 nM. The Ki [8] was 320 nM, the Ki [9] was 3030 nM and the Ki [10] was 156 nM. For the same compound, the Activity (Rattus norvegicus [15]) was “Non-toxic”, the Ki [11] was greater than 10000 nM and the inhibition in vivo at 30 mg/kg (Rattus norvegicus [16]) was 68%. For the same compound, the Ki [12] was 401 nM.

With CCOC(=O)c1cccc(N(C)C2=NC(N)=NC3(CCCCC3)N2)c1 the inhibition [1] was 50.4%.
